# Active and inactive are the calls of the source. No cut-off for these calls is given here.
# Legend:
# [1] = system: Mus musculus; assay: Toxicity in nu/nu mouse xenografted with human MV4-11 cells assessed as body weight loss at 15 to 40 mg/kg, iv qd administered for 21 days measuring during compound dosing; assay type: organism-based; conditions: in vivo, 504 h
# Outline: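 Female nu/nu mice carried established MV4-11 xenografts. Once tumors reached 200 mm3, mice were grouped and given compound or vehicle by intravenous injection once daily at 15, 30 or 40 mg/kg/d for 21 days. A Cytarabine arm received 50 mg/kg/d iv. Body weight was tracked during dosing and expressed relative to initial weight set as 100%.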
# [2] = system: MV4-11; assay: Induction of apoptosis in human MV4-11 cells assessed as early apoptotic cells at 0.2 uM after 24 hrs by annexin V-FITC/propidium iodide staining-based flow cytometric method (reference value: 3.54%); assay type: functional
# [3] = Intrinsic clearance in mouse liver microsomes by LC-MS/MS analysis; assay type: ADME, microsome; conditions: read-out: CLH
# [4] = molecular target: Receptor-type tyrosine-protein kinase FLT3 (Homo sapiens) (UniProt P36888); assay: Inhibition of FLT3 phosphorylation in human MV4-11 cells at 0.02 to 1 uM after 24 hrs by Western blot analysis; assay type: cell-based
# Chain of Receptor-type tyrosine-protein kinase FLT3 (Homo sapiens) (P36888 whole entry): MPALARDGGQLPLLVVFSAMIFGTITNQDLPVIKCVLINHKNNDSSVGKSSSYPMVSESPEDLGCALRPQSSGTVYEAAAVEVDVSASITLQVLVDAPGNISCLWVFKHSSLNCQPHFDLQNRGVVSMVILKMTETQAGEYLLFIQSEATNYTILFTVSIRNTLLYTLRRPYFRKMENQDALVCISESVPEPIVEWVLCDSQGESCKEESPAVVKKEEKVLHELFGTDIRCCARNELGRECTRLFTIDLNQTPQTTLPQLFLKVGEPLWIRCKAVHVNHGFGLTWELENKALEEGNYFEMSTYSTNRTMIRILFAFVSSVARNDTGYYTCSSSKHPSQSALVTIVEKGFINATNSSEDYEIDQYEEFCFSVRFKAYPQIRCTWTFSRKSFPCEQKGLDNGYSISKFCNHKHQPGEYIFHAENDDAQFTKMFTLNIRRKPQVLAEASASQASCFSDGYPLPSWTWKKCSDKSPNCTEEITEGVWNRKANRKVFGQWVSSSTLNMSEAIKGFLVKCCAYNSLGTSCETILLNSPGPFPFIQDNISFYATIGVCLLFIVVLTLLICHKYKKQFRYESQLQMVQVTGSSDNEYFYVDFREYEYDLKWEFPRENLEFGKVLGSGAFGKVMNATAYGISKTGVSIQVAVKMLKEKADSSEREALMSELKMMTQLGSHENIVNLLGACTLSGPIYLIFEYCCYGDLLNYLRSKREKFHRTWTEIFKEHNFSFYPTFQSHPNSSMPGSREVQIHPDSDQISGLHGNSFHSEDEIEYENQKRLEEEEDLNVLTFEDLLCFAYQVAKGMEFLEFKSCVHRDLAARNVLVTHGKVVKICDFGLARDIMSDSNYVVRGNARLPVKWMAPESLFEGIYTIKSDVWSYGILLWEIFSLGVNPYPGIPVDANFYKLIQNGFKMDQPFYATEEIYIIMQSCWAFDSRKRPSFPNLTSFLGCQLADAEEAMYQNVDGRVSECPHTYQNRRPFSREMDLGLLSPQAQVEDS
# Outline: (§1)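 MV4-11 cells treated with increasing concentrations of compound for 24 h. Lysates immunoblotted for phosphorylated FLT3, STAT5, ERK, AKT and Rb.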
# [5] = system: MV4-11; assay: Induction of apoptosis in human MV4-11 cells assessed as late apoptotic cells at 1 uM after 24 hrs by annexin V-FITC/propidium iodide staining-based flow cytometric method (reference value: 2.54%); assay type: functional
# [6] = Intrinsic clearance in human liver microsomes by LC-MS/MS analysis; assay type: ADME, microsome; conditions: read-out: CLH
# [7] = system: HCT-116; assay: Cell cycle arrest in human HCT116 cells assessed as accumulation at G2/M phase at 0.1 to 1 uM after 24 hrs by propidium iodide/BrdU staining-based flow cytometric method; assay type: functional
# Outline: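 Cells treated with compound for 24 h, then fixed. Double-stained with propidium iodide and BrdU for flow cytometric analysis of cell cycle distribution.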
# [8] = Terminal half life in rat liver microsomes by LC-MS/MS analysis; assay type: ADME, microsome; conditions: read-out: beta t1/2 (converted)
# Outline: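 Metabolic stability measured by incubating compound in human, rat, mouse, dog and monkey liver microsomes. Terminal t1/2 determined.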
# [9] = system: Lymphocyte; assay: Cytotoxicity against human lymphocytes assessed as decrease in cell viability after 72 hrs by MTT assay; assay type: cell-based
# [10] = species on record: Homo sapiens; assay: Inhibition of CDK in human MV4-11 cells assessed as decrease in Rb phosphorylation at Ser807/811 after 24 hrs by Western blot analysis; assay type: cell-based; outline: as §1
# [11] = molecular target: Cyclin-dependent kinase 4/cyclin D1 (Homo sapiens, UniProt P11802); assay: Inhibition of human CDK4/Cyclin D1 using RB protein as substrate preincubated for 20 mins followed by [gamma-33P]-ATP addition measure after 120 mins by filter binding method; assay type: protein-complex assay
# Chain of Cyclin-dependent kinase 4/cyclin D1 (P11802 whole entry): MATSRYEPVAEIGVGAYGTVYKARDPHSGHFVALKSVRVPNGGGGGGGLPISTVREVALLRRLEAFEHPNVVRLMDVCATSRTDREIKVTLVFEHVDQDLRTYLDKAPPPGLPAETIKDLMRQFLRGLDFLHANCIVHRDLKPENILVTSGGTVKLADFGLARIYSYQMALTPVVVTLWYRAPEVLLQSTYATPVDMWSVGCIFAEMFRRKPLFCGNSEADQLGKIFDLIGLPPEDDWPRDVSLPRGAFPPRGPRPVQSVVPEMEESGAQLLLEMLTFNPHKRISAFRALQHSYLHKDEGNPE
# Chain of Cyclin-dependent kinase 4/cyclin D1 (P24385 whole entry, further chain): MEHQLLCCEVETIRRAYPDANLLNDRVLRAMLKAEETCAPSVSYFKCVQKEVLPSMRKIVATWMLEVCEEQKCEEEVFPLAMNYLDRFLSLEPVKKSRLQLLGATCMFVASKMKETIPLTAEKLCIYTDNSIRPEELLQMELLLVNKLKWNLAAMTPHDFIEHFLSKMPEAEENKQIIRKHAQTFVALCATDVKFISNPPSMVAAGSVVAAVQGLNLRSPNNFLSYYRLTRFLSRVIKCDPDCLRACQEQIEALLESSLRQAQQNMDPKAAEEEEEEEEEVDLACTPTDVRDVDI
# Outline: (§2)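 Compound preincubated with kinase 20 min at room temperature. Reaction started with 10 μM [γ-33P]ATP and run 120 min at 25°C. Filter-binding read-out, curve-fitted IC50; mean ± SD of three independent experiments.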
# [12] = system: MV4-11; assay: Induction of apoptosis in human MV4-11 cells assessed as late apoptotic cells at 2 uM after 24 hrs by annexin V-FITC/propidium iodide staining-based flow cytometric method (reference value: 2.54%); assay type: functional
# [13] = system: RS4-11; assay: Growth inhibition of human RS4:11 cells after 72 hrs by CellTiter-Glo assay; assay type: functional; conditions: RS4-11, 72 h
# [14] = Toxicity in ICR mouse administered via gavage measured for 12 days; conditions: in vivo, po
# [15] = system: MV4-11; assay: Induction of apoptosis in human MV4-11 cells assessed as late apoptotic cells at 0.2 uM after 24 hrs by annexin V-FITC/propidium iodide staining-based flow cytometric method (reference value: 2.54%); assay type: functional
# [16] = molecular target: CDK6/cyclin D1 (Homo sapiens, UniProt Q00534); assay: Inhibition of human CDK6/Cyclin D1 using RB protein as substrate preincubated for 20 mins followed by [gamma-33P]-ATP addition measure after 120 mins by filter binding method; assay type: protein-complex assay; outline: as §2
# Chain of CDK6/cyclin D1 (P24385 whole entry): as the sequence (P24385 whole entry, further chain) above
# Chain of CDK6/cyclin D1 (Q00534 whole entry): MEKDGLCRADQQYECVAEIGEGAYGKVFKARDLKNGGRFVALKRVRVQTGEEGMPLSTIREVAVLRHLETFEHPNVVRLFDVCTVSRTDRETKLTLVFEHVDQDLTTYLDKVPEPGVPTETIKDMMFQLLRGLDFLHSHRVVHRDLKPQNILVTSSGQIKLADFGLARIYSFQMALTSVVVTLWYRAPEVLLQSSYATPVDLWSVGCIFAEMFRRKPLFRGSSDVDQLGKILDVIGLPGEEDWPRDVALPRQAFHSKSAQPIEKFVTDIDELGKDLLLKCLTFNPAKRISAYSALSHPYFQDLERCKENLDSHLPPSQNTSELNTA
# [17] = system: MV4-11; assay: Induction of apoptosis in human MV4-11 cells assessed as early apoptotic cells at 1 uM after 24 hrs by annexin V-FITC/propidium iodide staining-based flow cytometric method (reference value: 3.54%); assay type: functional
# [18] = molecular target: Receptor-type tyrosine-protein kinase FLT3 (Homo sapiens) (UniProt P36888); assay: Inhibition of FLT3 phosphorylation in human MV4-11 cells assessed as decrease in ERK phosphorylation at 0.02 to 1 uM after 24 hrs by Western blot analysis; assay type: cell-based; outline: as §1
# [19] = system: MV4-11; assay: Induction of apoptosis in human MV4-11 cells at 2 uM after 24 hrs by annexin V-FITC/propidium iodide staining-based flow cytometric method; assay type: functional, cell-based
smiles,measurement,setting,value
CN1CCN(Cc2ccc(NC(=O)c3n[nH]cc3Nc3ncnc4[nH]ccc34)cc2)CC1,Activity,[1],Non-Toxic
same,Activity,[2],15.02%
same,CLint scaled,[3],139 mL/min/kg
same,inhibition,[4],Active
same,Activity,[5],14.79%
same,CLint scaled,[6],13.3 mL/min/kg
same,Activity,[7],Active
same,half-life,[8],1.03 h
same,IC50,[9],492 nM
same,inhibition,[10],Dose-dependent effect
same,IC50,[11],0.85 nM
same,Activity,[12],24.17%
same,GI50,[13],50 nM
same,LD50 at 288 h,[14],186 mg/kg
same,Activity,[15],9.33%
same,IC50,[16],1.96 nM
same,Activity,[17],31.56%
same,inhibition,[18],Active
same,Activity,[19],Dose-dependent effect

# Source: ChEMBL document CHEMBL4052828, “Discovery of 4-((7H-Pyrrolo[2,3-d]pyrimidin-4-yl)amino)-N-(4-((4-methylpiperazin-1-yl)methyl)phenyl)-1H-pyrazole-3-carboxamide (FN-1501), an FLT3- and CDK-Kinase Inhibitor with Potentially High Efficiency against Acute Myelocytic Leukemia” (J Med Chem, 2018)
